Where a SMILES comes first, the peptide text is derived from it. Bridges are numbered along the chain shown (N, C = ends). The star is where a group is joined. βGlc = OC[C@H]1O[C@@H](*)[C@H](O)[C@@H](O)[C@@H]1O
What was measured:
[1] = molecular target: toll-like receptor 4 (TLR4) (Homo sapiens, UniProt O00206); type: binding; settings: ELISA, result in words
Method in brief: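 Antagonism of LPS–TLR4 binding measured by ELISA, read as optical density at 450 nm. Each sample was run as four parallel experiments, with OD reported as mean ± standard deviation. IC50 values were derived from dose–response curves.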

carboxypeptidase Y = experiment: carboxypeptidase Y-treatment experiments; type: in vitro ADME; settings: 28 °C for 12 h, pH 6.0
thermal stability assay = type: physicochemical; settings: heating experiments, 95 °C for 3 h

toll-like receptor 4 (TLR4), sequence (O00206 24-839): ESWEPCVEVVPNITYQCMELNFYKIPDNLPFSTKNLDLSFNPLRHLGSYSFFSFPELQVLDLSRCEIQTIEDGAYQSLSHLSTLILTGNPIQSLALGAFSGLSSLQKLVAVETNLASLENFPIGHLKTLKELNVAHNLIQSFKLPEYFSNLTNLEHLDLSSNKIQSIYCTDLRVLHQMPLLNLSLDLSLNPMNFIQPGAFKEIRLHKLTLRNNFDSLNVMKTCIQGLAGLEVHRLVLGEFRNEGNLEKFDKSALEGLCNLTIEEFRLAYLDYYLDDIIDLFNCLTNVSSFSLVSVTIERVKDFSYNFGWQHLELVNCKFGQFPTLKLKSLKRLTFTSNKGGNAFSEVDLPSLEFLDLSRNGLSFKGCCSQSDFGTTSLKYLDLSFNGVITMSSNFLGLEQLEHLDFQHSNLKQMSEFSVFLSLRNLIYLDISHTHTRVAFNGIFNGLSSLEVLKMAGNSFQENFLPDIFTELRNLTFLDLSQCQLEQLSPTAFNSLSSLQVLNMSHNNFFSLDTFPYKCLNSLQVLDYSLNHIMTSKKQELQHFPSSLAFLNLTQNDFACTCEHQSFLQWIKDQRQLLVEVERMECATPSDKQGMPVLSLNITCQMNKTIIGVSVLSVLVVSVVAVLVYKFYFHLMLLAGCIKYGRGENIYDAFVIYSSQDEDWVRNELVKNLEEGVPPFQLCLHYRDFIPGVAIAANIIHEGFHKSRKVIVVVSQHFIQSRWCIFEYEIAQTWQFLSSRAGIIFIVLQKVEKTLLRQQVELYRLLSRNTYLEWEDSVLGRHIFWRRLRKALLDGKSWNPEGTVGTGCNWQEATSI
toll-like receptor 4 (TLR4), sequence (Q9Y6Y9 17-160 partner limits assumed): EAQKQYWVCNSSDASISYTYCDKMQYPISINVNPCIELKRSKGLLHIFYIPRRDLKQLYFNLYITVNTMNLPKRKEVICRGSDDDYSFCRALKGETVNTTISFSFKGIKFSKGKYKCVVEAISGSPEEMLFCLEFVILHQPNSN

proteolytic stability (carboxypeptidase Y) | thermal stability (thermal stability assay) | Compound | antagonistic (inhibitory) activity against the binding of LPS to TLR4 [1]
– | – | CC[C@H](C)[C@@H]1NC(=O)[C@H](C(C)C)NC(=O)[C@H](C(C)C)NC(=O)[C@H](CC(C)C)NC(=O)C[C@@H](C(=O)N[C@@H](Cc2c[nH]c3ccccc23)C(=O)N[C@@H](CC(N)=O)C(=O)N[C@@H](C)C(=O)N2CCC[C@H]2C(=O)NCC(=O)N[C@@H](Cc2c[nH]c3ccccc23)C(=O)N[C@@H](Cc2ccc(O[C@@H]3O[C@H](CO)[C@@H](O)[C@H](O)[C@H]3O)cc2)C(=O)O)NC(=O)[C@H](C)NC(=O)[C@H](CCC(N)=O)NC(=O)[C@H](C(C)C)NC1=O [compound 20, stlassin F15Y-I] (LVVIVQADWNAPGWY(βGlc)-OH; lactam N-8) | comparable inhibitory activities to stlassin (1)
– | – | stlassin I4C [compound 21] | comparable inhibitory activities to stlassin (1)
similarly high stability to that of 1 | similarly high stability to that of 1 | stlassin V2C/A11C [compound 18] | –
